Activity calls are given as the source filed them. The calls are words filed in the database; no cut-off is given here.
Experiments:
[1] = Antitumor activity against mouse Ehrlich Ascites tumor xenografted in Swiss albino mouse assessed as tumor growth inhibition at 50 mg/kg, ip administered for 9 days measured on day 13; type: functional; conditions: route intraperitoneal, read-out: GI
[2] = Antitumor activity against mouse Ehrlich Ascites tumor xenografted in Swiss albino mouse assessed as tumor growth inhibition at 100 mg/kg, ip administered for 9 days measured on day 13; type: functional; conditions: route intraperitoneal, read-out: GI
Ehrlich [3] = assay: Antitumor activity against mouse EAC cells transplanted in ip dosed Swiss albino mouse assessed as tumor growth inhibition administered for 9 days; type: functional, organism-based
In short: (§1)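 EAC ascites model: mice of the same sex, 20 ± 3 g, injected intraperitoneally with 1 × 10^7 cells from a donor bearing 8–10 day old ascites tumor (day 0). Randomised the next day, 7 per test group and 10 controls. Doses were suspended in 1% gum acacia and given i.p. for nine consecutive days; controls received saline 0.2 mL i.p. On day 12, ascitic fluid volume and tumor cell count were measured, and % inhibition was calculated from cell number versus control.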

[4] = target: Transcription factor p65 (Homo sapiens) (UniProt Q04206); assay: Inhibition of NF-kappaB p65 subunit transcriptional activity in human SW620 cells at 5 uM by Western blot analysis; type: cell-based; conditions: SW-620
Transcription factor p65 (Homo sapiens), sequence (Q04206 whole entry): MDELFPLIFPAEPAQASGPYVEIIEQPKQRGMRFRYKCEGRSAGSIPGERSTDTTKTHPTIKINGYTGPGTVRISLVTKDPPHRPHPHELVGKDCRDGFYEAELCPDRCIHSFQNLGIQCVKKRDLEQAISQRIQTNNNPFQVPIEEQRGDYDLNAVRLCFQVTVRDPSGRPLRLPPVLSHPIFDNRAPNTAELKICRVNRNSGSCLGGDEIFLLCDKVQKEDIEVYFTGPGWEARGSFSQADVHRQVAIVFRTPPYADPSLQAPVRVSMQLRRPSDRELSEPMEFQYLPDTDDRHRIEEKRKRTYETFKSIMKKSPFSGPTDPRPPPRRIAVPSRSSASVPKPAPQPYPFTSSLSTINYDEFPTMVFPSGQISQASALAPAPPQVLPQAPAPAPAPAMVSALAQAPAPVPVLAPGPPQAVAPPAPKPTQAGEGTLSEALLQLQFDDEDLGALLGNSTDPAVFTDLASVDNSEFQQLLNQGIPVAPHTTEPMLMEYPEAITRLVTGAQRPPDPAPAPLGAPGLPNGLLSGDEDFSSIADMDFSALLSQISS
In short: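 SW-620 cells (5 × 10^6) exposed to 5 for the indicated times. Washed in ice-cold PBS, lysed in Hepes pH 7.9 buffer with KCl, EDTA, EGTA, DTT, PMSF, NaF, vanadate and protease inhibitors, then NP-40 0.5%. Cytosol taken after 8000 × g. Nuclear fraction extracted with 20% glycerol and 0.4 M KCl on ice for 30 min, spun at 13,000 × g. NF-κB assessed by western blot.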

[5] = Antitumor activity against mouse EAC cells transplanted in Swiss albino mouse assessed as decrease in astic fluid volume at 10 mg/kg, ip administered for 9 days (reference value: 4.57+/-0.39 mL); type: functional, Ehrlich; conditions: route intraperitoneal; in short: as §1
[6] = Antitumor activity against mouse EAC cells transplanted in Swiss albino mouse assessed as decrease in astic fluid volume at 25 mg/kg, ip administered for 9 days (reference value: 4.57+/-0.39 mL); type: functional, Ehrlich; conditions: route intraperitoneal
[7] = Antitumor activity against mouse EAC cells transplanted in Swiss albino mouse assessed as decrease in astic fluid volume at 50 mg/kg, ip administered for 9 days (reference value: 4.57+/-0.39 mL); type: functional, Ehrlich; conditions: route intraperitoneal
[8] = Antitumor activity against mouse EAC cells transplanted in Swiss albino mouse assessed as decrease in astic fluid volume at 100 mg/kg, ip administered for 9 days (reference value: 4.57+/-0.39 mL); type: functional, Ehrlich; conditions: route intraperitoneal
Mus musculus [9] = assay: Toxicity in Swiss albino mouse transplanted with EAC cells assessed as mortality at 200 mg/kg, ip administered for 9 days measured on day 3rd; type: organism-based, Ehrlich; design: dose 200 mg/kg, route intraperitoneal; conditions: in vivo, 216 h; in short: as §1
Ehrlich [10] = assay: Antitumor activity against mouse EAC cells transplanted in Swiss albino mouse assessed as decrease in tumor cells in ascetic fluid at 10 mg/kg, ip administered for 9 days (reference value: 4.57+/-0.39 mL); type: functional, organism-based; design: dose 10 mg/kg; in short: as §1
Ehrlich [11] = assay: Antitumor activity against mouse EAC cells transplanted in Swiss albino mouse assessed as decrease in tumor cells in ascetic fluid at 25 mg/kg, ip administered for 9 days (reference value: 4.57+/-0.39 mL); type: functional, organism-based; design: dose 25 mg/kg
Ehrlich [12] = assay: Antitumor activity against mouse EAC cells transplanted in Swiss albino mouse assessed as decrease in tumor cells in ascetic fluid at 50 mg/kg, ip administered for 9 days (reference value: 4.57+/-0.39 mL); type: functional, organism-based; design: dose 50 mg/kg
Ehrlich [13] = assay: Antitumor activity against mouse EAC cells transplanted in Swiss albino mouse assessed as decrease in tumor cells in ascetic fluid at 100 mg/kg, ip administered for 9 days (reference value: 4.57+/-0.39 mL); type: functional, organism-based; design: dose 100 mg/kg
[14] = Antitumor activity against mouse EAC cells transplanted in Swiss albino mouse assessed as tumor growth inhibition at 10 mg/kg, ip administered for 9 days (reference value: 4.57+/-0.39 mL); type: functional; conditions: Ehrlich, 216 h, route intraperitoneal, read-out: GI; in short: as §1
[15] = Antitumor activity against mouse EAC cells transplanted in Swiss albino mouse assessed as tumor growth inhibition at 25 mg/kg, ip administered for 9 days (reference value: 4.57+/-0.39 mL); type: functional; conditions: Ehrlich, 216 h, route intraperitoneal, read-out: GI
[16] = Antitumor activity against mouse EAC cells transplanted in Swiss albino mouse assessed as tumor growth inhibition at 50 mg/kg, ip administered for 9 days (reference value: 4.57+/-0.39 mL); type: functional; conditions: Ehrlich, 216 h, route intraperitoneal, read-out: GI
[17] = Antitumor activity against mouse EAC cells transplanted in Swiss albino mouse assessed as tumor growth inhibition at 100 mg/kg, ip administered for 9 days (reference value: 4.57+/-0.39 mL); type: functional; conditions: Ehrlich, 216 h, route intraperitoneal, read-out: GI
[18] = Partition coefficient, log P of the compound; type: physicochemical; conditions: octanol/water
Mus musculus [19] = assay: Toxicity in ip dosed Swiss albino mouse transplanted with mouse EAC cells assessed as mortality administered for 9 days; type: organism-based, Ehrlich; conditions: in vivo, 216 h; in short: as §1
SW-620 [20] = assay: Cytotoxicity against human SW620 cells assessed as cell growth after 48 hrs by sulforhodamine B assay; type: functional, cell-based; conditions: Homo sapiens, SW-620, 48 h
In short: (§2)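 Log-phase cells seeded at 10^4/well and allowed to attach for 24 h at 37 °C, 5% CO2. Exposed for 48 h to 0.1–100 (1:10 serial dilutions), four replicate wells per condition. Fixed with cold 50% TCA for 1 h at 4 °C, stained with sulforhodamine B, dye dissolved in Tris, OD read at 540 nm. Blank-subtracted growth expressed relative to untreated cells (100%); IC50 reported.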

DU-145 = assay: Cytotoxicity against human DU145 cells assessed as cell growth after 48 hrs by sulforhodamine B assay; type: functional, cell-based; conditions: Homo sapiens, DU-145, 48 h; in short: as §2
PC-3 = assay: Cytotoxicity against human PC3 cells assessed as cell growth after 48 hrs by sulforhodamine B assay; type: functional, cell-based; conditions: Homo sapiens, PC-3, 48 h; in short: as §2
SW-620 [21] = assay: Induction of apoptosis in human SW620 cells assessed as DNA fragmentation at 50 uM after 24 hrs by gel electrophoresis; type: functional, cell-based
In short: (§3)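 SW-620 cells (2 × 10^6 per 60 mm plate) treated for 24 h at 10, 50 or 100. Pellets lysed in 10 mM EDTA, 50 mM Tris pH 8.0, 0.5% SDS and proteinase K 0.5 mg/mL at 50 °C for 1 h. DNA heated briefly to 70 °C and run on 1.5% agarose at 50 V for 2–3 h. Untreated cells served as control; camptothecin as positive control.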

SW-620 [22] = assay: Induction of apoptosis in human SW620 cells assessed as DNA fragmentation at 100 uM after 24 hrs by gel electrophoresis; type: functional, cell-based; in short: as §3
SW-620 [23] = assay: Cell cycle arrest in human SW620 cells assessed as increase in sub-G1 DNA content at 5 uM after 24 hrs using propidium iodide staining by flow cytometry (reference value: 3.45%); type: functional
SW-620 [24] = assay: Cell cycle arrest in human SW620 cells assessed as increase in sub-G1 DNA content at 1 uM after 24 hrs using propidium iodide staining by flow cytometry (reference value: 3.45%); type: functional
SW-620 [25] = assay: Cell cycle arrest in human SW620 cells assessed as increase in sub-G1 DNA content at 10 uM after 24 hrs using propidium iodide staining by flow cytometry (reference value: 3.45%); type: functional
SW-620 [26] = assay: Cell cycle arrest in human SW620 cells assessed as increase in sub-G1 DNA content at 50 uM after 24 hrs using propidium iodide staining by flow cytometry (reference value: 3.45%); type: functional
SW-620 [27] = assay: Induction of apoptosis in human SW620 cells assessed as blockage of G1-phase at 50 uM after 24 hrs using propidium iodide staining by flow cytometry; type: functional, cell-based
Mus musculus [28] = assay: Antitumor activity against mouse Ehrlich Ascites tumor xenografted in ip dosed Swiss albino mouse assessed as tumor growth administered for 9 days; type: functional, organism-based
[29] = Antitumor activity against mouse Ehrlich Ascites tumor xenografted in Swiss albino mouse assessed as decrease in tumor weight at 10 mg/kg, ip administered for 9 days (reference value: 1708+/-51.07 mg); type: functional; conditions: route intraperitoneal
[30] = Antitumor activity against mouse Ehrlich Ascites tumor xenografted in Swiss albino mouse assessed as decrease in tumor weight at 25 mg/kg, ip administered for 9 days (reference value: 1708+/-51.07 mg); type: functional; conditions: route intraperitoneal
[31] = Antitumor activity against mouse Ehrlich Ascites tumor xenografted in Swiss albino mouse assessed as decrease in tumor weight at 50 mg/kg, ip administered for 9 days (reference value: 1708+/-51.07 mg); type: functional; conditions: route intraperitoneal
[32] = Antitumor activity against mouse Ehrlich Ascites tumor xenografted in Swiss albino mouse assessed as decrease in tumor weight at 100 mg/kg, ip administered for 9 days (reference value: 1708+/-51.07 mg); type: functional; conditions: route intraperitoneal
Mus musculus [33] = assay: Toxicity in Swiss albino mouse model of Ehrlich Ascites tumor assessed as mortality at 200 mg/kg, ip administered for 9 days measured on third day; type: organism-based; design: dose 200 mg/kg, route intraperitoneal; conditions: in vivo, 216 h
[34] = Antitumor activity against mouse Ehrlich Ascites tumor xenografted in Swiss albino mouse assessed as tumor growth inhibition at 10 mg/kg, ip administered for 9 days measured on day 13; type: functional; conditions: route intraperitoneal, read-out: GI
[35] = Antitumor activity against mouse Ehrlich Ascites tumor xenografted in Swiss albino mouse assessed as tumor growth inhibition at 25 mg/kg, ip administered for 9 days measured on day 13; type: functional; conditions: route intraperitoneal, read-out: GI

SMILES: C[C@H]1CC[C@@H]2[C@@H](OC(=O)[C@]23CC(c2c4ccccc4cc4ccccc24)=NO3)[C@]2(C)C(=O)C=C[C@@]12O
- inhibition in vivo at 50 mg/kg [1]: 22%
- inhibition in vivo at 100 mg/kg [2]: 35.1%
- growth inhibition (GI) (Ehrlich [3]): Dose-dependent effect
- inhibition [4]: Active
- Activity [5]: 4.07 mL
- Activity [6]: 3.62 mL
- Activity [7]: 2.85 mL
- Activity [8]: 2.07 mL
- Activity (Mus musculus [9]): Toxic
- Activity (Ehrlich [10]): Active
- Activity (Ehrlich [11]): Active
- Activity (Ehrlich [12]): Active
- Activity (Ehrlich [13]): Active
- inhibition in vivo at 10 mg/kg [14]: 7.74%
- inhibition in vivo at 25 mg/kg [15]: 19.2%
- inhibition in vivo at 50 mg/kg [16]: 27.2%
- inhibition in vivo at 100 mg/kg [17]: 60.5%
- logP [18]: 3.71
- Activity (Mus musculus [19]): Toxic
- IC50 (SW-620 [20]): 4.3 µM
- IC50 (DU-145): 4.6 µM
- IC50 (PC-3): 4.9 µM
- Activity (SW-620 [21]): Active
- Activity (SW-620 [22]): Active
- Activity (SW-620 [23]): 33.09%
- Activity (SW-620 [24]): 6.58%
- Activity (SW-620 [25]): 33.2%
- Activity (SW-620 [26]): 55%
- Activity (SW-620 [27]): Active
- growth inhibition (GI) (Mus musculus [28]): Dose-dependent effect
- Activity [29]: 1547.14 mg
- Activity [30]: 1445.71 mg
- Activity [31]: 1332.14 mg
- Activity [32]: 1108.57 mg
- Activity (Mus musculus [33]): Toxic
- inhibition in vivo at 10 mg/kg [34]: 9.44%
- inhibition in vivo at 25 mg/kg [35]: 15.4%

— ChEMBL document CHEMBL1806428, “Design and synthesis of spiro derivatives of parthenin as novel anti-cancer agents” (Eur J Med Chem, 2011)
